These results are taken from ChEMBL document CHEMBL1147731, “Potent 7-hydroxy-1,2,3,4-tetrahydroisoquinoline-3-carboxylic acid-based macrocyclic inhibitors of hepatitis C virus NS3 protease” (J Med Chem, 2006).

The structures appear in SMILES notation. Numbered stars: 1 amine (or outer) side, 2 acyl side, 3 side chain; on linkers, the order of the positions; unused ones are H or OH. Bridge positions count the residues as written; N and C are the ends. Square brackets hold non-standard residues; d marks the D form. Peptide text beside a SMILES is read from it. * marks the point of attachment. Tic(7-O(CH2)6CO) = O=C([C@@H]1Cc2ccc(OCCCCCCC(=O)[*:3])cc2CN1[*:1])[*:2]; X1 = CCCC(N[*:1])C(=O)C(=O)[*:2]; Chg = N[C@H](C(=O)O)C1CCCCC1; Phg = N[C@H](C(=O)O)c1ccccc1; OtBu = CC(C)(C)O* A value given as a limit tells only on which side of the number the result lay.

One series deals with NS3 (Hepatitis C virus, UniProt A3EZJ3). Briefly: Inhibition of HCV NS3 protease. Also on record: species or system Hepacivirus hominis. In outline:
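Continuous spectrophotometric assay with NS4A-tethered single-chain NS3 serine protease, following cleavage of chromogenic ester substrates. Inhibition constants (Ki*) were determined. Compounds were tested as a mixture of two P1 diastereomers because pure P1 isomers racemized extensively under the assay conditions.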

Series [1] can be described thus: AUC in rat administered sc. Format: ADME, organism-based. The note with it: plasma.
A short description of series [2]: Oral bioavailability in rat. Format: ADME, organism-based. The note with it: in vivo.
Series [3] is described as follows: AUC in rat administered po. In kind it is ADME, organism-based. The note with it: plasma.

NS3, sequence (A3EZJ3 whole entry): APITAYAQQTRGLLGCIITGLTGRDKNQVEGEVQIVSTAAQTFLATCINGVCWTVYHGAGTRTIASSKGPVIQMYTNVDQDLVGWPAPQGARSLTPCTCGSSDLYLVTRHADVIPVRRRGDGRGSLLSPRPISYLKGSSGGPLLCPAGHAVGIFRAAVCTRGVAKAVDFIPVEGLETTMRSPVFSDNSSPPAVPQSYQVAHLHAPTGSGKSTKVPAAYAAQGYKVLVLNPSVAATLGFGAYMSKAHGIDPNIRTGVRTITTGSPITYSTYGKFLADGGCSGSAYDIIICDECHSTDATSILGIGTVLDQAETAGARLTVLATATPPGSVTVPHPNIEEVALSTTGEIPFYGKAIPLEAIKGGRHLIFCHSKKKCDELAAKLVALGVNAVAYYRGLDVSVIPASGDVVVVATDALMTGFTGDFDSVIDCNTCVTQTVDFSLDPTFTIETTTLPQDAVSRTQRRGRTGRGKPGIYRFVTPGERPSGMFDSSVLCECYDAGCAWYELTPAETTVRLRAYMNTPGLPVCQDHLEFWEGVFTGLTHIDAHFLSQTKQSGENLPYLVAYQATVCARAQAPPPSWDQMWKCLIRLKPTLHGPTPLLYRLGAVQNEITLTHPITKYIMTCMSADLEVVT

A word on the Ki: it is the dissociation constant of the complex between target and ligand, obtained from inhibition or displacement. On to `CCCC(NC(=O)[C@@H]1Cc2ccc3cc2CN1C(=O)[C@H](C1CCCCC1)NC(=O)CCCCCCO3)C(=O)C(=O)NCC(=O)NCc1ccccc1` (stereo not given in full), for which, on NS3, the affinity corresponds to a Ki of 2000 nM. Regarding `CCCC(NC(=O)[C@@H]1Cc2ccc3cc2CN1C(=O)[C@H](C1CCCCC1)NC(=O)CCCCCCO3)C(=O)C(=O)NCC(=O)OCc1ccccc1` (stereo not given in full), on NS3, the affinity corresponds to a Ki of 1700 nM. For the compound `CCCC(NC(=O)[C@@H]1Cc2ccc3cc2CN1C(=O)[C@H](C1CCCCC1)NC(=O)CCCCCCO3)C(=O)C(N)=O` (stereo not given in full), at NS3, the affinity corresponds to a Ki of 2100 nM.

On NS3, `CCCC(NC(=O)[C@@H]1Cc2ccc3cc2CN1C(=O)[C@H](C1CCCCC1)NC(=O)CCCCCCO3)C(=O)C(=O)NCC(=O)O` (stereo not given in full) came in with a Ki of 3000 nM. As usually defined, the AUC is concentration integrated over time. Usually bioavailability stands for the share of a dose that reaches the circulation, judged against a reference dose that is usually intravenous. A high value points to much systemic uptake. As to `CCCC(NC(=O)[C@@H]1Cc2ccc3cc2CN1C(=O)[C@H](C1CCCCC1)NC(=O)CCCCCCO3)C(=O)C(=O)NCC(=O)N[C@H](C(=O)N(C)C)c1ccccc1` (stereo not given in full) ([Chg][Tic(7-O(CH2)6CO)][X1]G[Phg]-NMe2; lactam N-2), the affinity at NS3 corresponds to a Ki of 21 nM. For the same compound, the exposure (AUC) in series [1] came to 5.5 µM·h; in series [3] it was 0.27 µM·h. Further, the bioavailability in series [2] was under 10%. `CCCC(NC(=O)[C@@H]1Cc2ccc3cc2CN1C(=O)[C@H](C1CCCCC1)NC(=O)CCCCCCO3)C(=O)C(=O)NCC(=O)N[C@H](C(=O)O)c1ccccc1` (stereo not given in full) ([Chg][Tic(7-O(CH2)6CO)][X1]G[Phg]-OH; lactam N-2) showed a Ki on NS3 of 15 nM. For `CCCC(NC(=O)[C@@H]1Cc2ccc3cc2CN1C(=O)[C@H](C1CCCCC1)NC(=O)CCCCCCO3)C(=O)C(=O)NCC(=O)N[C@H](C(=O)OC(C)(C)C)c1ccccc1` (stereo not given in full) ([Chg][Tic(7-O(CH2)6CO)][X1]G[Phg]-OtBu; lactam N-2), on NS3, the Ki amounted to 260 nM.
